From PubChem BioAssay
STAT1 act: STAT1 signaling activators, primary screen, cell-based, HTS, luciferase reporter; activation (% of control), % at 5.5 µM; NIH 3T3 STAT1-luciferase reporter, IFN-gamma, luminescence; 100% = IFN-gamma alone, no compound; actives 2.6% (n = 200,000);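 active means activation above the screen-wide mean activation plus 3 SD, cut at about 130% in these data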
STAT3 inh: IL-6 driven STAT3 reporter inhibitors, primary screen, U3A cells, luciferase, luminescence, MLSCN library. IL-6 STAT3-luciferase reporter; host cell line lacks STAT1. inhibition, % at 5.5 µM. actives 0.89% (n = 190,000). AID 862, 2007;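 active means inhibition above the mean inhibition across all screened compounds plus 3 SD, cut at about 44% in these data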
STAT1 inh: STAT1 signaling inhibitors, primary screen, cell-based, HTS, luciferase reporter; NIH 3T3 STAT1-luciferase reporter, IFN-gamma, luminescence; inhibition, % at 5.5 µM; actives 0.35% (n = 200,000);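 active means inhibition above a set limit, the mean inhibition across all tested compounds plus 3 SD, cut at about 34% in these data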
STAT3 act: IL-6 driven STAT3 reporter potentiators, primary screen, U3A cells, luciferase, luminescence, MLSCN library. IL-6 STAT3-luciferase reporter; 100% = signal with IL-6 EC80 alone. activation (% of control), % at 5.6 µM. actives 0.91% (n = 190,000);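 active means activation above the screen-wide mean of compound activation plus 3 SD, cut at about 130% in these data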
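Material: STAT3-luciferase reporter U3A cells; Probe or stimulus: IL-6 (33 ng/mL); Incubation: compound pre-incubation 1 h before IL-6, then 6 h stimulation at 37 °C; Technique: luminescence from STAT3-driven luciferase reporter; Evaluation: % activation versus median of IL-6-stimulated wells; Controls: IL-6-only high control.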
NF-kB neuron act: activators of NF-kB expression in neurons, primary screen, cell-based, HTS | human neuronal cells, NF-kB reporter expression; stronger effect = higher value | fold change at 12.5 µM | actives 1.6% (n = 190,000); in the data active means fold change above about 3.3
APP 5'UTR act: activators of APP 5'UTR luciferase reporter, primary screen, SH-SY5Y cells | activation, % at 2 µM | actives 1% (n = 190,000) | AID 1276, 2008 | SH-SY5Y APP 5'UTR luciferase reporter, luminescence; zero percent = DMSO vehicle wells;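 active means activation above a set limit, based on mean plus 3 SD of controls, cut at about 140% in these data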
Each line names hits and unclear results; the compound was inactive in the other large screens. Hits are enriched below; roughly 4.9% of the tested compounds scored in any of these assays.

O=C(COc1ccc(Cl)cc1)Nc1ccc2c(c1)CCC2	none
CO/N=C/c1ccc(N2CCCC2)c([N+](=O)[O-])c1	STAT1 act 130
COCCn1c(C)cc(C(=O)COC(=O)c2cncc(Br)c2)c1C	STAT1 act 136
CC(C)c1ccc(NC(=O)c2n[nH]c(=O)c3ccccc23)cc1	STAT1 act 133
CCC(CC)C(=O)Nc1cccc(SC)c1	none
Cc1cccn2c(=O)c(C=O)c(N3CCN(c4ccc(F)cc4)CC3)nc12	none
COc1cccc(C(=O)Oc2c(CN3CCOCC3)cc(Cl)c3cccnc23)c1	NF-kB neuron act 4.6
Cc1cc(NC(=O)C2CCCO2)ccc1Br (configuration not stated)	none
O=C1CCCC2=C1C(c1ccccc1)CC(=O)N2c1ccc(F)cc1F (configuration not stated)	none
Cc1cc(C(=O)CN2C(=O)C(=O)N(Cc3ccccc3)C2=O)c(C)n1-c1ccc2c(c1)OCCO2	none
Cc1nc(C)c(C(=O)NCc2ccc(Cl)cc2)o1	none
CC1CCC(N(CCCN)Cc2ccco2)CC1C (configuration not stated)	none
O=C(O)Cn1c(O)c(C=Nc2ccccc2)sc1=S	none
COc1ccc(NC(=O)c2ccccn2)cc1	STAT3 inh 77, NF-kB neuron act 3.3
CC(=O)Nc1ccc(NC(=O)/C=C/c2ccccc2)cc1	none
CCOc1ccc2nc(NC(=O)Cc3cccs3)sc2c1	STAT1 act 129
O=[N+]([O-])c1ccccc1CN1CCN(Cc2c[nH]c3ccccc23)CC1	STAT3 act 135
O=C(Nc1ccc2c(c1)OCO2)c1cccc(Cl)c1	STAT1 act 129
CC(C)N1CCc2c(sc(NC(=S)NC(=O)c3ccccc3)c2C#N)C1	STAT1 act 133.7
Nn1c(SCc2ccccc2)nc2c(cnn2-c2ccccc2)c1=O	STAT1 act 135
CCOC(=O)Cn1c(=NC(=O)c2ccc([N+](=O)[O-])s2)sc2ccccc21	none
O=C(CSc1nnc2ccccn12)Nc1cccc(-c2nc3ccccc3s2)c1	STAT1 act 136, APP 5'UTR act 137
CCOCCCNC(=O)C(NC(=O)Cc1cccs1)c1ccccc1 (configuration not stated)	none
CC(=O)/C(=N/Nc1ccc(C)cc1)Sc1nnc(CCc2ccccc2)n1-c1ccccc1	NF-kB neuron act 4.39
O=C(Nc1ccc(NC(=O)c2ccccn2)cc1)C(=O)Nc1ccc2c(c1)OCCO2	none
O=C(/C=C/c1ccc2c(c1)OCO2)c1ccc(F)cc1	none
COc1ccc2occ(C(=O)c3ccccc3)c2c1	STAT1 act 135
Cc1ccc2[nH]c3c(NCCN4CCOCC4)ncnc3c2c1	none
Cc1nnc(SCC(=O)N(Cc2ccccc2)C(C)C)n1-c1ccccc1	none
Cn1cc(S(=O)(=O)N2CCC(C(N)=O)CC2)c(=O)n(C)c1=O	none (no result: STAT3 inh, STAT3 act)
CN(CC(=O)Nc1ccc(F)cc1[N+](=O)[O-])Cc1ccccc1	none
Clc1ccc(-n2ncc3c(NCc4ccco4)ncnc32)cc1	STAT1 act 149.9
Cc1cc(N2CCOCC2)ccc1/C=C1/SC(=O)NC1=O	STAT1 act 151.7, STAT3 act 138.0, NF-kB neuron act 5.28
COc1ccc(C2=NN(C(=O)CN3CCOCC3)C(c3nc4ccccc4[nH]3)C2)cc1 (configuration not stated)	STAT1 act 132.8
CC(=O)Nc1ccc(NC(=O)c2ccccc2S(=O)(=O)c2ccc([N+](=O)[O-])cc2)cc1	none
Cn1ncc2c1ncn1nc(CCc3ccccc3)nc21	STAT1 act 142.5, NF-kB neuron act 3.8
CCn1cc(C(=O)N2CCN(c3ccc(C(C)=O)cc3)CC2)c2cc(OC)c(OC)cc2c1=O	none
CCSc1nnc(NC(=O)CCc2ccc(OC)cc2)s1	none
O=C(CSc1nnc(-c2ccco2)o1)c1ccc[nH]1	STAT1 act 130
COc1cccc(-c2nc3sc4c(c3c(=O)[nH]2)CCCCC4)c1	APP 5'UTR act 184
c1ccc(-c2cc(N3CCCCC3)ncn2)cc1	none
CCC(=O)N1CCc2cc(S(=O)(=O)NCCCN(CC)Cc3ccccc3)ccc21	none
CCN(CC)S(=O)(=O)c1ccc(N(C)Cc2cccnc2)nc1	none
COc1ccc(CCCC(=O)N/N=C/c2ccccc2OC)cc1	none
O=[N+]([O-])c1ccc(C(O)C23CN4CN(CN(C4)C2)C3)cc1 (configuration not stated)	none
Cc1ccc(NC(=S)NNC(=O)c2nn(C)c(C)c2Cl)cc1	STAT1 act 131
O=C(c1cccc(F)c1)N1CCN(Cc2c[nH]c3ccccc23)CC1	STAT3 act 168
O=C(Nc1ccc(N2CCOCC2)c(Cl)c1)c1ccccc1F	STAT1 act 137.5, NF-kB neuron act 5.11
COc1ccc(Nc2cccc(Cl)c2)c(C(=O)O)c1	NF-kB neuron act 3.57
NNc1nc2ccc(Cl)cc2s1	none
c1ccc2c(c1)[nH]c1c(N3CCN(C4CCCCC4)CC3)ncnc12	none
CN1C(=O)C2(Oc3ccccc3C3CC(c4ccccc4)=NN32)c2ccccc21 (configuration not stated)	APP 5'UTR act 137.1
COc1ccc(OC)c(CNC(=O)c2coc(=O)c3ccccc23)c1	none
COc1ccc(-c2nnc(SC(C)C(=O)Nc3cccc(Cl)c3)o2)cc1 (configuration not stated)	NF-kB neuron act 5.57, APP 5'UTR act 219.0
O=C(NCC1CCCO1)c1ccc(CSCc2cccc(F)c2)o1 (configuration not stated)	none
CCc1ccc(NC(=O)C(=O)NCC2CCCO2)cc1 (configuration not stated)	STAT1 act 131
COC(=O)C1=C(CN2CCCc3ccccc32)NC(=O)NC1c1ccc(F)cc1 (configuration not stated)	STAT3 inh 90.9, STAT1 inh 59.5
c1ccc(-c2noc(CC3CCCCC3)n2)cc1	STAT1 act 136
Cc1ccc2[nH]c3c(N4CCCCCC4)ncnc3c2c1	STAT3 inh 68, STAT1 inh 36
COc1cc(/C=C(/C(=O)c2cccs2)c2nc3ccccc3[nH]2)cc(OC)c1O	NF-kB neuron act 10
Cc1csc2nc(CSc3nncn3-c3ccccc3)c(Br)n12	none
CN(c1cc(=O)n2ccccc2n1)C1CCCCC1	none
O=C(CCN1C(=O)c2ccccc2C1=O)Nc1nc2ccccc2s1	none (no result: APP 5'UTR act)
O=C(O)c1c2c(nc3ccccc13)/C(=C/c1ccc(O)cc1)CC2	STAT3 inh 58, STAT1 inh 43
Cc1nc(C)c(C(=O)N/N=C/c2ccco2)s1	none
CCC(C)Nc1nnnc2c1sc1nc3c(cc12)COC(C)(C)C3 (configuration not stated)	none
CCOc1ccccc1C(=O)NC(C(=O)Nc1cccc(S(N)(=O)=O)c1)C(C)C (configuration not stated)	none
CCOC(=O)c1ccc(N2C(=O)CC(N3CCC(Nc4ccc(F)cc4)CC3)C2=O)cc1 (configuration not stated)	none
